Data as given in the RNAGym collection of RNA variant scans (doi:10.1126/science.aae0568).
Fewer inactive variants are shown than the library holds.

B1: tRNA (parent)
chain: GUUCCGUUGGCGUAAUGGUAACGCGUCUCCCUCCUAAGGAGAAGACUGCGGGUUCGAGUCCCGUACGGAACG

Variants of: B1
Experiment: yeast fitness relative to wild type (ratio to wild type); higher = fitter; tRNA-Arg(CCU), competitive growth, 37 C, YPD
Method in brief: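 Gene amplicons from the start population and from each of six end populations were read by 100-nucleotide paired-end sequencing. Those end populations came from pooled Saccharomyces cerevisiae strains carrying tRNA-Arg(CCU) gene variants at the native locus, competed in YPD at 37°C for 24 hours. Fitness relative to wild type was worked out from changes in genotype frequencies. Genotypes needed ≥ 100 starting reads, and estimates < 0.5 were set to 0.5.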

Variant | yeast fitness
GUGCCGUUGGCGUAAGGGUAACGCGUCCCCCUCCUAAGGAGAAGACUGCGGGUUCGUGUCCCGUACGGAACG [U3G U16G U28C A57U] | ≤ 0.5
GUGCCGUUGGCGUAAUGGUAACGCGUCUCCCUCCUAAGGAGAAGACUGCAGGUUCGAGUCCUGUACGGAACG [U3G G50A C62U] | 1.04
GUGCCGUUGGCGUAAUCGUAACGCGUCUCCCUCCUAAGGAGAAGACUGCGGGUUCGAGUCACGUACGGAACG [U3G G17C C61A] | 0.61
GUGCCGUAGGCGUAAUGCUAACGCGUCUGCCUCCUCAGGAGAAGACUGCGGGUUCGAGUCCCGUACGGAACG [U3G U8A G18C C29G A36C] | ≤ 0.5
GUGCCGUUGGCGUAAUGGUAACGCGUCUCCCUCCUAAGAGGAAGACUGCGGGUUCGAGUCCCGUACGGAACG [U3G G39A A40G] | ≤ 0.5
GUGCCGUUGGCGCAAUGGUAAAGCCUCUCCCUUCUAAGGAGAAGACUGCGGGUUCGAGUCCCGUACGGCACG [U3G U13C C22A G25C C33U A69C] | ≤ 0.5
GUGCCGUUGGCGUAAAGGUAACGCGUCUCCCUCCUAAGGAGAAGACUGCGGGUUCGAGUCCCGUGCGGAACG [U3G U16A A65G] | 0.664
GUGCCGUUGGCGUAAUGGUAACGCGUCUCCCUCCUAAGGAGAAGACUACGGGUUCGAGUCCCGUACGGUACG [U3G G48A A69U] | 0.638
GUGCCGUUGGCGUAAUGGUAACGCGUCUCCCUCCUAAGGAGAAGACUGCGGGUUCGAGUCCCGUACCGAACG [U3G G67C] | 0.825
GUGCCGUUGGCGUAACGGUAACGCGUCUCCCUCCUAAGCAGAAGCCUGGGGGUUCGAGUCCCGUACGGUACG [U3G U16C G39C A45C C49G A69U] | ≤ 0.5
GUGCCGUUGGCGUAAUGAUAACGCGUCUCCCUCCUAAGGAGAAGACUGCGGGUUCGAGUCCCGUACGGUACG [U3G G18A A69U] | ≤ 0.5
GUGCCGUUGGCGUAAUGAUAACGCAUCUACCUCCUAAGGAGAAGACUGCGGGUUCGAGUCCCGUACGGAACG [U3G G18A G25A C29A] | ≤ 0.5
GUGCCGUUGGCGAAAAGGUAACGCGUCUCCCUCCUAAGGAGAAGACUGCGGGUUCGAGUCCUGAACGGAACG [U3G U13A U16A C62U U64A] | ≤ 0.5
GUGCCGUUGGCGCUAUGGUAACGCGUCUACCUCCUAAGGAGAAGACUGCGGGUUCGAGUCCCGUACGGCACG [U3G U13C A14U C29A A69C] | 0.562
GUGCCGUUGGCGUAAUGGUAACGCGUCUCCCUCCUAAGGAGAAGACUGCGGGUUCGAGUCCCGUACGUAACG [U3G G68U] | 0.808
GUGCCGUUGGCGUAAUGAUAACGCGUCUCGCUCCUAAGGAUAAGACUGGGGGUUCGAGUCCCGUACGGAACG [U3G G18A C30G G41U C49G] | ≤ 0.5
GUGCCGUUGGCGUAAGGGUAACGCGUCUCCCUCCUAAGGAGAAGACUGCGGGUUCGAGUCCCGUACGGAACG [U3G U16G] | 1.02
GUGCCGUUGGCGGCAUGGUAACGCGUCUCCCUCCUAAGCAAAAGACUGCGGGUUCGAGUGUGGUUCGGAACG [U3G U13G A14C G39C G41A C60G C61U C62G A65U] | 0.543
GUGCCGUUGGCGUAAUGGUAACGCGUCUCCCUCCUAAGGAAAAGACUGCGGGUUCGAGUCCCGUACGGAACG [U3G G41A] | 0.748

Variant | yeast fitness
GUGCCGUUGGCGUAAUCGUAACGCGUCUCCCUCCUAAGGAGAAGACUGCGGGUUCGAGUCCUGUACGGAACG [U3G G17C C62U] | ≤ 0.5
GUGCCGUUGGCGUAAUGGUAACGCGUCUCCCUCCUAAGGAGAAGACUGCGGGUUCGAGACCCGUACGGAACG [U3G U59A] | 0.793
GUGCCGUUGGCGUAAUAGUAACGCGUCUCUCUCCUAAGGAGAAGACUGCGGGUUCGUGUCCCGUACGGAACG [U3G G17A C30U A57U] | ≤ 0.5
GUGCCGUUGGCGUAAUGGUAACGCGUCUCCCUCCAAAGGAGAAGACUGCGGGUUCGAGUCCCGUACGGAACG [U3G U35A] | 0.533
GUGCCGUUGGCGUAAUGGUAACGCGUCUCCCUCCUAAGGAGAAGACCGCGGGUUCGAGUCCCGUACGGAACG [U3G U47C] | 0.901
GUGCCGUCGGCGUAAUGGUAACGCGUCUCCCUCCUAAGGAGAAGGCUGCGGGUUCGAGUCCCGUACGGAACG [U3G U8C A45G] | 0.702
GUGCCGUUGGCGUAAUGGUAACGCGUCUCCCUCCUAAGGAGAAGACAGCGGGUUCGAGUCCCGUACGCAACG [U3G U47A G68C] | ≤ 0.5
GUGCCGUCGGCGUAAUGGUAACGCGUCUCCCUUCUAAGGAGAAGACUGCGGGUCCGAGUCCCGUAAGGAACG [U3G U8C C33U U54C C66A] | ≤ 0.5
GUGCCGUUGGCGUAAUGGUAACGCGACUACCUCAUAAAGAGAAGACUGCGGGUUCGAGUCCCGUUCGGAACG [U3G U26A C29A C34A G38A A65U] | ≤ 0.5
GUGCCGUUGGCGUAAUGGCAACGCGUCUCCCUCCUAAGGAGAAGACUGCGGGUUCGAGUCCCGUACGGAACG [U3G U19C] | 0.841
GUGCCGUUGGCGUAAUGGGAACGCGUCUCCCUCCUAAGGAGAAGACUGCGGGUUCGAGUCCCGUACGGAACG [U3G U19G] | 0.641
GUGCCGUUGGCGUAAUGGUAACGCGUCUCCCUCCUAAGGAGAAGACUGCAGGUUCGAGUCCCGUACGGAACG [U3G G50A] | 0.817
GUGCCGUUGGCGUAAUGGUAACGCGUCUCCCUCCUAAGGAGAACACUGCGGGUACGAGUCCCGUACGGAACG [U3G G44C U54A] | ≤ 0.5
GUGCCGUUGGCGUAAUGCUAACGCGUCUCCCUCCUAAGGAGAAAACUGCGGGUUCGAGUCCCGUACGGAACG [U3G G18C G44A] | ≤ 0.5
GUGCCGUUGGCGUAACGGUAACGCGUCUCCCUCCUAAGCAGAAGCCUGGGGGUUCGAGUCCCGUACGGAACG [U3G U16C G39C A45C C49G] | ≤ 0.5
GUGCCGUUGGCGUAAUGAUAACGCGUCUCCCUCCUAAGGAGAAGACUGCGGGUUCGAGUGCCGUACGGAACG [U3G G18A C60G] | 0.538
GUGCCGUUGGCGUAAUAGUAACGCGUCUCCCUCCUAAGGAGAAGACUGCGGGUUCGAGUCCCGUACGGAACG [U3G G17A] | 0.665
GUGCCGUUGGCGUAAUAGUAACGAGUCUCCCUCAUAAGGAGAAGAGUGCGGGUUCGAGUCCCGUACGGAACG [U3G G17A C24A C34A C46G] | ≤ 0.5
GUGCCGUUGGCGUAAUGGUAACGCGUCUCCCUCCAAAGGAGAAGACUGCGGGUUCGAGUCCCGUACGGAGCG [U3G U35A A70G] | ≤ 0.5
